According to ChEMBL document CHEMBL2321753, “Synthesis and biological evaluation of radioiodinated quinacrine-based derivatives for SPECT imaging of Aβ plaques” (Eur J Med Chem, 2013):

Experiments:
Liver [1] = experiment: Biodistribution in ddY mouse liver at 0.1 to 0.4 uCi, iv after 30 mins by gamma counting; assay type: ADME, organism-based; conditions: in vivo, 0.5 h
Summary of the method: (§1)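 [125I]ligand (0.1–0.4 µCi) in 100 µL PBS (pH 7.4) containing 30 µL DMSO, injected into the tail vein of ddY mice (5 weeks, 22–25 g). Mice sacrificed at 2, 10, 30 and 60 min. Organs removed, weighed and gamma-counted. Values are % injected dose per gram, except stomach as % dose per organ. Mean (SD) of 3–6 mice per time point.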

Heart [2] = experiment: Biodistribution in ddY mouse heart at 0.1 to 0.4 uCi, iv after 10 mins by gamma counting; assay type: ADME, organism-based; conditions: in vivo; summary of the method: as §1
Brain [3] = experiment: Biodistribution in ddY mouse brain at 0.1 to 0.4 uCi, iv after 60 mins by gamma counting; assay type: ADME, organism-based; conditions: in vivo, 1 h; summary of the method: as §1
Kidney [4] = experiment: Biodistribution in ddY mouse kidney at 0.1 to 0.4 uCi, iv after 60 mins by gamma counting; assay type: ADME, organism-based; conditions: in vivo, 1 h; summary of the method: as §1
Brain [5] = experiment: Ratio of drug level in brain after 2 mins to brain after 60 mins in ddY mouse brain at 0.1 to 0.4 uCi, iv; assay type: ADME, organism-based; conditions: in vivo
Summary of the method: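 ddY mice (5 weeks, 22–25 g) given [125I]ligand (0.1–0.4 µCi) iv in PBS/DMSO. Brain radioactivity (% dose/g) measured by gamma counting at 2 and 60 min, and the 2 min/60 min ratio taken as a washout index.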

Blood [6] = experiment: Biodistribution in ddY mouse blood at 0.1 to 0.4 uCi, iv after 60 mins by gamma counting; assay type: ADME, organism-based; conditions: in vivo, 1 h; summary of the method: as §1
Blood [7] = experiment: Biodistribution in ddY mouse blood at 0.1 to 0.4 uCi, iv after 2 mins by gamma counting; assay type: ADME, organism-based; conditions: in vivo; summary of the method: as §1
Liver [8] = experiment: Biodistribution in ddY mouse liver at 0.1 to 0.4 uCi, iv after 60 mins by gamma counting; assay type: ADME, organism-based; conditions: in vivo, 1 h; summary of the method: as §1
Brain [9] = experiment: Biodistribution in ddY mouse brain at 0.1 to 0.4 uCi, iv after 2 mins by gamma counting; assay type: ADME, organism-based; conditions: in vivo; summary of the method: as §1
Spleen [10] = experiment: Biodistribution in ddY mouse spleen at 0.1 to 0.4 uCi, iv after 60 mins by gamma counting; assay type: ADME, organism-based; conditions: in vivo, 1 h; summary of the method: as §1
Stomach [11] = experiment: Biodistribution in ddY mouse stomach assessed per organ at 0.1 to 0.4 uCi, iv after 30 mins by gamma counting; assay type: ADME, organism-based; conditions: in vivo, 0.5 h; summary of the method: as §1
Blood [12] = experiment: Biodistribution in ddY mouse blood at 0.1 to 0.4 uCi, iv after 10 mins by gamma counting; assay type: ADME, organism-based; conditions: in vivo; summary of the method: as §1
Kidney [13] = experiment: Biodistribution in ddY mouse kidney at 0.1 to 0.4 uCi, iv after 2 mins by gamma counting; assay type: ADME, organism-based; conditions: in vivo; summary of the method: as §1
Lung [14] = experiment: Biodistribution in ddY mouse lung at 0.1 to 0.4 uCi, iv after 60 mins by gamma counting; assay type: ADME, organism-based; conditions: in vivo, 1 h; summary of the method: as §1
Spleen [15] = experiment: Biodistribution in ddY mouse spleen at 0.1 to 0.4 uCi, iv after 2 mins by gamma counting; assay type: ADME, organism-based; conditions: in vivo; summary of the method: as §1
Pancreas [16] = experiment: Biodistribution in ddY mouse pancreas at 0.1 to 0.4 uCi, iv after 10 mins by gamma counting; assay type: ADME, organism-based; conditions: in vivo; summary of the method: as §1
Pancreas [17] = experiment: Biodistribution in ddY mouse pancreas at 0.1 to 0.4 uCi, iv after 60 mins by gamma counting; assay type: ADME, organism-based; conditions: in vivo, 1 h; summary of the method: as §1
Intestine [18] = experiment: Biodistribution in ddY mouse intestine at 0.1 to 0.4 uCi, iv after 60 mins by gamma counting; assay type: ADME, organism-based; conditions: in vivo, 1 h; summary of the method: as §1
Pancreas [19] = experiment: Biodistribution in ddY mouse pancreas at 0.1 to 0.4 uCi, iv after 2 mins by gamma counting; assay type: ADME, organism-based; conditions: in vivo; summary of the method: as §1
Kidney [20] = experiment: Biodistribution in ddY mouse kidney at 0.1 to 0.4 uCi, iv after 30 mins by gamma counting; assay type: ADME, organism-based; conditions: in vivo, 0.5 h; summary of the method: as §1
Heart [21] = experiment: Biodistribution in ddY mouse heart at 0.1 to 0.4 uCi, iv after 2 mins by gamma counting; assay type: ADME, organism-based; conditions: in vivo; summary of the method: as §1
Heart [22] = experiment: Biodistribution in ddY mouse heart at 0.1 to 0.4 uCi, iv after 60 mins by gamma counting; assay type: ADME, organism-based; conditions: in vivo, 1 h; summary of the method: as §1
Brain [23] = experiment: Biodistribution in ddY mouse brain at 0.1 to 0.4 uCi, iv after 30 mins by gamma counting; assay type: ADME, organism-based; conditions: in vivo, 0.5 h; summary of the method: as §1
Stomach [24] = experiment: Biodistribution in ddY mouse stomach assessed per organ at 0.1 to 0.4 uCi, iv after 60 mins by gamma counting; assay type: ADME, organism-based; conditions: in vivo, 1 h; summary of the method: as §1
Intestine [25] = experiment: Biodistribution in ddY mouse intestine at 0.1 to 0.4 uCi, iv after 2 mins by gamma counting; assay type: ADME, organism-based; conditions: in vivo; summary of the method: as §1
[26] = n-octanol-sodium phosphate buffer partition co-efficient, log D of the compound at pH 7.4 by shake flask method; assay type: physicochemical
Summary of the method: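 Shake-flask partition between n-octanol and sodium phosphate buffer, pH 7.4, shaken 10 min at room temperature, then centrifuged. Weighed 0.5 mL samples of each layer counted. log D from the ratio of cpm per gram of octanol to cpm per gram of buffer; n = 3.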

Pancreas [27] = experiment: Biodistribution in ddY mouse pancreas at 0.1 to 0.4 uCi, iv after 30 mins by gamma counting; assay type: ADME, organism-based; conditions: in vivo, 0.5 h; summary of the method: as §1
Stomach [28] = experiment: Biodistribution in ddY mouse stomach assessed per organ at 0.1 to 0.4 uCi, iv after 2 mins by gamma counting; assay type: ADME, organism-based; conditions: in vivo; summary of the method: as §1
Heart [29] = experiment: Biodistribution in ddY mouse heart at 0.1 to 0.4 uCi, iv after 30 mins by gamma counting; assay type: ADME, organism-based; conditions: in vivo, 0.5 h; summary of the method: as §1
Spleen [30] = experiment: Biodistribution in ddY mouse spleen at 0.1 to 0.4 uCi, iv after 30 mins by gamma counting; assay type: ADME, organism-based; conditions: in vivo, 0.5 h; summary of the method: as §1
Lung [31] = experiment: Biodistribution in ddY mouse lung at 0.1 to 0.4 uCi, iv after 30 mins by gamma counting; assay type: ADME, organism-based; conditions: in vivo, 0.5 h; summary of the method: as §1
Liver [32] = experiment: Biodistribution in ddY mouse liver at 0.1 to 0.4 uCi, iv after 10 mins by gamma counting; assay type: ADME, organism-based; conditions: in vivo; summary of the method: as §1
Liver [33] = experiment: Biodistribution in ddY mouse liver at 0.1 to 0.4 uCi, iv after 2 mins by gamma counting; assay type: ADME, organism-based; conditions: in vivo; summary of the method: as §1
Intestine [34] = experiment: Biodistribution in ddY mouse intestine at 0.1 to 0.4 uCi, iv after 30 mins by gamma counting; assay type: ADME, organism-based; conditions: in vivo, 0.5 h; summary of the method: as §1
Lung [35] = experiment: Biodistribution in ddY mouse lung at 0.1 to 0.4 uCi, iv after 10 mins by gamma counting; assay type: ADME, organism-based; conditions: in vivo; summary of the method: as §1
Lung [36] = experiment: Biodistribution in ddY mouse lung at 0.1 to 0.4 uCi, iv after 2 mins by gamma counting; assay type: ADME, organism-based; conditions: in vivo; summary of the method: as §1
Stomach [37] = experiment: Biodistribution in ddY mouse stomach assessed per organ at 0.1 to 0.4 uCi, iv after 10 mins by gamma counting; assay type: ADME, organism-based; conditions: in vivo; summary of the method: as §1
Blood [38] = experiment: Biodistribution in ddY mouse blood at 0.1 to 0.4 uCi, iv after 30 mins by gamma counting; assay type: ADME, organism-based; conditions: in vivo, 0.5 h; summary of the method: as §1
Spleen [39] = experiment: Biodistribution in ddY mouse spleen at 0.1 to 0.4 uCi, iv after 10 mins by gamma counting; assay type: ADME, organism-based; conditions: in vivo; summary of the method: as §1
Intestine [40] = experiment: Biodistribution in ddY mouse intestine at 0.1 to 0.4 uCi, iv after 10 mins by gamma counting; assay type: ADME, organism-based; conditions: in vivo; summary of the method: as §1
Brain [41] = experiment: Biodistribution in ddY mouse brain at 0.1 to 0.4 uCi, iv after 10 mins by gamma counting; assay type: ADME, organism-based; conditions: in vivo; summary of the method: as §1
Kidney [42] = experiment: Biodistribution in ddY mouse kidney at 0.1 to 0.4 uCi, iv after 10 mins by gamma counting; assay type: ADME, organism-based; conditions: in vivo; summary of the method: as §1

CNc1c2ccc([125I])cc2nc2ccc(OC)cc12
Drug uptake (Liver [1]): 8.26 % ID/g
Drug uptake (Heart [2]): 2.8 % ID/g
Drug uptake (Brain [3]): 0.33 % ID/g
Drug uptake (Kidney [4]): 6 % ID/g
Ratio (Brain [5]): 9
Drug uptake (Blood [6]): 0.56 % ID/g
Drug uptake (Blood [7]): 1.75 % ID/g
Drug uptake (Liver [8]): 7.52 % ID/g
Drug uptake (Brain [9]): 2.97 % ID/g
Drug uptake (Spleen [10]): 4.45 % ID/g
Drug uptake (Stomach [11]): 4.63 %ID
Drug uptake (Blood [12]): 1.18 % ID/g
Drug uptake (Kidney [13]): 12.98 % ID/g
Drug uptake (Lung [14]): 2.3 % ID/g
Drug uptake (Spleen [15]): 7.6 % ID/g
Drug uptake (Pancreas [16]): 6.92 % ID/g
Drug uptake (Pancreas [17]): 1.63 % ID/g
Drug uptake (Intestine [18]): 23.83 % ID/g
Drug uptake (Pancreas [19]): 6.91 % ID/g
Drug uptake (Kidney [20]): 10.25 % ID/g
Drug uptake (Heart [21]): 7.79 % ID/g
Drug uptake (Heart [22]): 0.84 % ID/g
Drug uptake (Brain [23]): 0.95 % ID/g
Drug uptake (Stomach [24]): 5.58 %ID
Drug uptake (Intestine [25]): 3.82 % ID/g
logD [26]: 2.14
Drug uptake (Pancreas [27]): 3.55 % ID/g
Drug uptake (Stomach [28]): 1.71 %ID
Drug uptake (Heart [29]): 1.46 % ID/g
Drug uptake (Spleen [30]): 6.02 % ID/g
Drug uptake (Lung [31]): 4.38 % ID/g
Drug uptake (Liver [32]): 16.41 % ID/g
Drug uptake (Liver [33]): 17.25 % ID/g
Drug uptake (Intestine [34]): 19.47 % ID/g
Drug uptake (Lung [35]): 5.62 % ID/g
Drug uptake (Lung [36]): 15.8 % ID/g
Drug uptake (Stomach [37]): 3.71 %ID
Drug uptake (Blood [38]): 0.85 % ID/g
Drug uptake (Spleen [39]): 9.14 % ID/g
Drug uptake (Intestine [40]): 9.11 % ID/g
Drug uptake (Brain [41]): 2.34 % ID/g
Drug uptake (Kidney [42]): 11.89 % ID/g
